Results taken from ChEMBL document CHEMBL4004835, “Discovery of Novel Disruptor of Silencing Telomeric 1-Like (DOT1L) Inhibitors using a Target-Specific Scoring Function for the (S)-Adenosyl-l-methionine (SAM)-Dependent Methyltransferase Family” (J Med Chem, 2017).
Calls of active or inactive are those of the source. No cut-off for these calls is given here.

Assays:
MV4-11 [1] = assay: Induction of cell cycle arrest in human MV4-11 cells assessed as accumulation at G2 phase at 25 uM after 48 hrs by propidium iodide/RNase-staining based flow cytometric analysis (reference value: 7.44 %); format: functional
In short: (§1)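 MV4-11 cells (2 × 10^6) seeded in 12-well dishes, treated with different concentrations for 48 h, processed with a PI/RNase staining kit and analysed for cell-cycle distribution by FACSCalibur flow cytometry.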

MV4-11 [2] = assay: Induction of cell cycle arrest in human MV4-11 cells assessed as accumulation at S phase at 6.25 uM after 48 hrs by propidium iodide/RNase-staining based flow cytometric analysis (reference value: 24.40 %); format: functional; in short: as §1
MV4-11 [3] = assay: Induction of apoptosis in human MV4-11 cells assessed as viable cells at 6.25 uM after 72 hrs by annexin V/FITC and propidium iodide staining-based flow cytometric analysis (reference value: 90.3 %); format: functional; conditions: MV4-11, 72 h, read-out: Activity
[4] = target: Histone-lysine N-methyltransferase, H3 lysine-36 specific (Homo sapiens) (UniProt Q96L73); assay: Inhibition of NSD1 (unknown origin) at 50 and 100 uM preincubated for 15 mins followed by substrate and [3H]-SAM addition after 120 mins by MicroBeta counting
Histone-lysine N-methyltransferase, H3 lysine-36 specific (Homo sapiens), sequence (Q96L73 whole entry): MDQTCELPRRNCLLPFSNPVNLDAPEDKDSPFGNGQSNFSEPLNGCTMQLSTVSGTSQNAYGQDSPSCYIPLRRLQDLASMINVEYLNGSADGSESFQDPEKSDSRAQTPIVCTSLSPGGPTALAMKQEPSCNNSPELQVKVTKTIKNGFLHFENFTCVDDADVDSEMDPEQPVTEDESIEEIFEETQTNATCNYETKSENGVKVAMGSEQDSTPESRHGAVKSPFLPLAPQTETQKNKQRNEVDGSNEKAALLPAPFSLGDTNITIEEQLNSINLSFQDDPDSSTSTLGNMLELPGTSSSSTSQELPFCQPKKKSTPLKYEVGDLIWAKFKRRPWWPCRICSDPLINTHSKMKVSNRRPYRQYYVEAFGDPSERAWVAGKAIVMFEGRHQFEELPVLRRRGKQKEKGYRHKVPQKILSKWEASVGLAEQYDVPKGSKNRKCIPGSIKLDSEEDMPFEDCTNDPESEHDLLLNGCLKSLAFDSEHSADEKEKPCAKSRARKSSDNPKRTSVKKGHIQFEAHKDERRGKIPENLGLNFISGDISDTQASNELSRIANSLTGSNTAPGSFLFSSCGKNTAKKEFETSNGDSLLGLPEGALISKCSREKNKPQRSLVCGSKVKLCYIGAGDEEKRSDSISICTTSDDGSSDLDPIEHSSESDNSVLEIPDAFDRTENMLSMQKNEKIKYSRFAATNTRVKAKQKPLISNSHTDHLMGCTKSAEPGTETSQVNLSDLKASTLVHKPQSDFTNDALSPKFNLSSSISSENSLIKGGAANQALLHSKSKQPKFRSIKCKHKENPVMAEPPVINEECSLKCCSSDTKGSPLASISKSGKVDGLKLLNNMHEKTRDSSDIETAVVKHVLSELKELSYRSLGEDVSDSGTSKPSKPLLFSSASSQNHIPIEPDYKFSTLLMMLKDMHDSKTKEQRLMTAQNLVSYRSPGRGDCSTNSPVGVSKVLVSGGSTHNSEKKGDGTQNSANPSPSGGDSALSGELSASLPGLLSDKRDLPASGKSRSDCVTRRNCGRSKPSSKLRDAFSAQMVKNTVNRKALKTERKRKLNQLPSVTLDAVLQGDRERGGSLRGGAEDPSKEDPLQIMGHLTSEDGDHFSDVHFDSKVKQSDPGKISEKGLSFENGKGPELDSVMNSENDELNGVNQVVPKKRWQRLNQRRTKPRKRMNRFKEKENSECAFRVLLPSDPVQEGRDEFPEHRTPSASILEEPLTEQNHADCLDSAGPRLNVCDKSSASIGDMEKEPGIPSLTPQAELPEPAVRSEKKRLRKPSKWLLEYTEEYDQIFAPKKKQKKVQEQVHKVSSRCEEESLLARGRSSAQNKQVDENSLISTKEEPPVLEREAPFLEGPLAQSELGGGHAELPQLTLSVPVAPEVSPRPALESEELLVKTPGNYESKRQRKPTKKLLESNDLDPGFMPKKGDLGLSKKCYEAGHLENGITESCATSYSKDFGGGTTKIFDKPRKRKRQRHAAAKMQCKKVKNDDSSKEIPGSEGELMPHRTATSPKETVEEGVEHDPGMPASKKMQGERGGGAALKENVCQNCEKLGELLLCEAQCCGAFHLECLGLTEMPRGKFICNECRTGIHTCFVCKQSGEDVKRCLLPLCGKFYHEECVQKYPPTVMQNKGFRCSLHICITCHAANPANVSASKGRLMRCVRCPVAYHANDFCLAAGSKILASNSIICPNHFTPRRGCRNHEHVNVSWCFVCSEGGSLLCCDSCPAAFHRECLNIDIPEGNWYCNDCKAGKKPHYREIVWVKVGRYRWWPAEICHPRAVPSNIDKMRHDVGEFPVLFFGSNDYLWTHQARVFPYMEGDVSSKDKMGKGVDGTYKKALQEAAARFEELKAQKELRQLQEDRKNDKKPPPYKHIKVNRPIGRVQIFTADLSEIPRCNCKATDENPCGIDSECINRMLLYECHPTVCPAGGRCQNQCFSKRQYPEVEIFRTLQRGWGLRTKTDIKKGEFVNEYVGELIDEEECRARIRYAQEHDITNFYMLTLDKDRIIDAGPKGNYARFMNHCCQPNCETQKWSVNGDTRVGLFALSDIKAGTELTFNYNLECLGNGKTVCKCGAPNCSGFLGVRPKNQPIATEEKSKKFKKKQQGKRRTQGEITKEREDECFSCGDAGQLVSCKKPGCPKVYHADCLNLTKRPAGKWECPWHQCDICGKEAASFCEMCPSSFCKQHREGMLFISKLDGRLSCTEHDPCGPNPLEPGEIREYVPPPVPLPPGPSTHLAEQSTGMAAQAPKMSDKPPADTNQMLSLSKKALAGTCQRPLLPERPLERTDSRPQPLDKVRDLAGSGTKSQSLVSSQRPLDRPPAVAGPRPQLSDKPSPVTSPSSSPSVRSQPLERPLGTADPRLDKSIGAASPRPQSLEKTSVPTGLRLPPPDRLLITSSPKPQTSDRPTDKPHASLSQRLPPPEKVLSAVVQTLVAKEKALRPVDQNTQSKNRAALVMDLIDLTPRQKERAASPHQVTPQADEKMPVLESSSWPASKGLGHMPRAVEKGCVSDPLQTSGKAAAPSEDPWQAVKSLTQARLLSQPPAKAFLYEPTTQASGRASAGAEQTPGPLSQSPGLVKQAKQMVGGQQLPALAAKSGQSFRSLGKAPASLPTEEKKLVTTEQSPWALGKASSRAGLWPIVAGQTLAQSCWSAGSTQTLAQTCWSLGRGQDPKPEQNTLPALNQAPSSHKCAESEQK
In short: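 In modified Tris buffer, enzyme incubated 15 min at room temperature, then substrate and [3H]SAM added; stopped at 120 min with cold SAM; transferred to a 0.5% PEI-pretreated GF/B plate, washed 3× with water, read by MicroBeta.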

MV4-11 [5] = assay: Induction of apoptosis in human MV4-11 cells assessed as necrotic cells at 25 uM after 72 hrs by annexin V/FITC and propidium iodide staining-based flow cytometric analysis (reference value: 0.04 %); format: functional
MV4-11 [6] = assay: Induction of apoptosis in human MV4-11 cells assessed as early apoptotic cells at 50 uM after 72 hrs by annexin V/FITC and propidium iodide staining-based flow cytometric analysis (reference value: 5.66 %); format: functional
K562 = assay: Cytotoxicity against human K562 cells assessed as reduction in cell viability after 72 hrs by alamar blue assay; format: functional, cell-based; conditions: K562, 72 h
In short: (§2)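 Cells cultured in RPMI 1640 with 10% FBS and 1% penicillin/streptomycin, treated with a range of concentrations or equal DMSO, 37 °C, 5% CO2, 72 h. Viability read by alamar blue (ex 544/em 590 nm); percent proliferation and IC50 curve fitted.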

MV4-11 [7] = assay: Induction of apoptosis in human MV4-11 cells assessed as necrotic cells at 50 uM after 72 hrs by annexin V/FITC and propidium iodide staining-based flow cytometric analysis (reference value: 0.04 %); format: functional
MV4-11 [8] = assay: Induction of apoptosis in human MV4-11 cells assessed as viable cells at 50 uM after 72 hrs by annexin V/FITC and propidium iodide staining-based flow cytometric analysis (reference value: 90.3 %); format: functional; conditions: MV4-11, 72 h, read-out: Activity
MV4-11 [9] = assay: Induction of apoptosis in human MV4-11 cells assessed as early apoptotic cells at 25 uM after 72 hrs by annexin V/FITC and propidium iodide staining-based flow cytometric analysis (reference value: 5.66 %); format: functional
[10] = target: Histone-lysine N-methyltransferase, H3 lysine-79 specific (Homo sapiens, UniProt Q8TEK3); assay: Inhibition of N-terminal 6His-tagged human DOT1L (1 to 416 residues) expressed in Escherichia coli BL21(DE3) at 50 and 100 uM preincubated for 15 mins followed by [3H]-SAM addition measured after 120 mins by radioactive methylation assay
Histone-lysine N-methyltransferase, H3 lysine-79 specific, sequence (Q8TEK3 whole entry, looked up, the tested form may be a part): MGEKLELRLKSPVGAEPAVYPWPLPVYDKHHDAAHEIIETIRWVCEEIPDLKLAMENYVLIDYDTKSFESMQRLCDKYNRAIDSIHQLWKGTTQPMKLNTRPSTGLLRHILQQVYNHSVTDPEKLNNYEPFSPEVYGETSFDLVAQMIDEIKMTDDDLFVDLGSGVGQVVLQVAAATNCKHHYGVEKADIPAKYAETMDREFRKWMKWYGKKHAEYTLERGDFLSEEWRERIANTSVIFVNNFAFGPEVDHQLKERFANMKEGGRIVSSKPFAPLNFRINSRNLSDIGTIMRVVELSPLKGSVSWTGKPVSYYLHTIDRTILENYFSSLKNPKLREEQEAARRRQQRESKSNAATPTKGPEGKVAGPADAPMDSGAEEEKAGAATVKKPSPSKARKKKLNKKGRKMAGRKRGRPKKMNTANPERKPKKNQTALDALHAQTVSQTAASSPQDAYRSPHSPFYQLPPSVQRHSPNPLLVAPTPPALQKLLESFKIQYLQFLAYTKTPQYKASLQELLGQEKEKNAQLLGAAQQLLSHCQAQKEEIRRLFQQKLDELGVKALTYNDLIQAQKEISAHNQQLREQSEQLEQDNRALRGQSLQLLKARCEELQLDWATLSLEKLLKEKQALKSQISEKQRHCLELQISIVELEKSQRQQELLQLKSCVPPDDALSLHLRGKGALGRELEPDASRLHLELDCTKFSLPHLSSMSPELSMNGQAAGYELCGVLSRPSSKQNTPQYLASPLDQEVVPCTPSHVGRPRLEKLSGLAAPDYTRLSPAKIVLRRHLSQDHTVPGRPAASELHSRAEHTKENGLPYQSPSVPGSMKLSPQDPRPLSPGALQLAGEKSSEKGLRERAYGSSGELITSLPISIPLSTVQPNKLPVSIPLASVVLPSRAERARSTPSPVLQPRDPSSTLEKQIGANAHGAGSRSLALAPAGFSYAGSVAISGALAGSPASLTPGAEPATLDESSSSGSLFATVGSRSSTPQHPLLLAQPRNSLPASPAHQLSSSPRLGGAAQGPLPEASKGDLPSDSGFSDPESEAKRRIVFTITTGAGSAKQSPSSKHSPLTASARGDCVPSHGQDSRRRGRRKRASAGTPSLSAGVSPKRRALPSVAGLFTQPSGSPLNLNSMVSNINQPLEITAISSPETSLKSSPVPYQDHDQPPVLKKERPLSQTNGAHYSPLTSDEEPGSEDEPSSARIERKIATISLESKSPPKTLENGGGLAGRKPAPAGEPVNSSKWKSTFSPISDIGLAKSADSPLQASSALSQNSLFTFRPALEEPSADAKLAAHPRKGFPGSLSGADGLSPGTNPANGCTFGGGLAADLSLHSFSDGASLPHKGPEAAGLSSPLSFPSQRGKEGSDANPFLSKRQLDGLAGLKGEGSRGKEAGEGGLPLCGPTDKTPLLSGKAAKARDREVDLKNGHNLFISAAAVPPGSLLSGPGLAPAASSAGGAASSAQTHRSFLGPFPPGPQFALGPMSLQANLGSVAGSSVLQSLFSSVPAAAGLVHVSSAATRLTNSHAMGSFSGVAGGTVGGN
In short: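 DOT1L and compound preincubated 15 min at room temperature; oligonucleosome and 3H-SAM added; reaction 120 min at room temperature, stopped with cold SAM; transferred to 0.5% PEI-pretreated filter plate, washed 3× with water, read by liquid scintillation counting.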

[11] = target: Histone-lysine N-methyltransferase EZH2 (Homo sapiens) (UniProt Q15910); assay: Inhibition of EZH2 (unknown origin) at 50 and 100 uM preincubated for 15 mins followed by substrate and [3H]-SAM addition for 60 mins in presence of H3K27me peptide measured after 60 mins by liquid scintillation counting method
Histone-lysine N-methyltransferase EZH2 (Homo sapiens), sequence (Q15910 whole entry, looked up): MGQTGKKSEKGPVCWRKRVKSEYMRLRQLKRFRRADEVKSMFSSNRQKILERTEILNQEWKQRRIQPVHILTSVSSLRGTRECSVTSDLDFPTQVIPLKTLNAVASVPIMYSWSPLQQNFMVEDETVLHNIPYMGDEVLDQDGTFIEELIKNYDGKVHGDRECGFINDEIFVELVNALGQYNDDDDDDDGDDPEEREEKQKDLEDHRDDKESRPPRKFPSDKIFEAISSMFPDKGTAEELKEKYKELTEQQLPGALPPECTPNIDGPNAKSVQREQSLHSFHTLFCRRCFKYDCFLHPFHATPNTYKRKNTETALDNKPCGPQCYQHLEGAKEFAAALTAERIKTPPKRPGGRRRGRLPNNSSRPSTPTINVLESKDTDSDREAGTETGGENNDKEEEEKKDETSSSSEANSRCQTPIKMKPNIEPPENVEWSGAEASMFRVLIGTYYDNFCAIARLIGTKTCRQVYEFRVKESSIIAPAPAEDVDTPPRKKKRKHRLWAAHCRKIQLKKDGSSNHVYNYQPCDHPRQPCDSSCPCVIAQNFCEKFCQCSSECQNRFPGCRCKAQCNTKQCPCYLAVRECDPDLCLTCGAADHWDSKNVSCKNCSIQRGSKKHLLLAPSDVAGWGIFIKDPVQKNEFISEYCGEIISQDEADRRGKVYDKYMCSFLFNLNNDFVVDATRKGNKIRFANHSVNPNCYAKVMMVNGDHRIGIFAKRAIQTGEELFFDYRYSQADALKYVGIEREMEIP
In short: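 In modified Tris buffer with H3K27me peptide, enzyme preincubated 15 min at room temperature; substrate added to start; stopped with cold SAM; mix on Flashplate at least 60 min at room temperature, washed with water plus 0.1% Tween-20, read by scintillation counting.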

MV4-11 [12] = assay: Induction of cell cycle arrest in human MV4-11 cells assessed as accumulation at G1 phase at 25 uM after 48 hrs by propidium iodide/RNase-staining based flow cytometric analysis (reference value: 68.16 %); format: functional; in short: as §1
MV4-11 [13] = assay: Induction of apoptosis in human MV4-11 cells assessed as viable cells at 25 uM after 72 hrs by annexin V/FITC and propidium iodide staining-based flow cytometric analysis (reference value: 90.3 %); format: functional; conditions: MV4-11, 72 h, read-out: Activity
Kasumi 1 = assay: Cytotoxicity against human Kasumi-1 cells assessed as reduction in cell viability after 72 hrs by alamar blue assay; format: functional, cell-based; conditions: Kasumi 1, 72 h; in short: as §2
MV4-11 [14] = assay: Induction of cell cycle arrest in human MV4-11 cells assessed as accumulation at S phase at 50 uM after 48 hrs by propidium iodide/RNase-staining based flow cytometric analysis (reference value: 24.40 %); format: functional; in short: as §1
MV4-11 [15] = assay: Induction of apoptosis in human MV4-11 cells assessed as viable cells at 12.5 uM after 72 hrs by annexin V/FITC and propidium iodide staining-based flow cytometric analysis (reference value: 90.3 %); format: functional; conditions: MV4-11, 72 h, read-out: Activity
MV4-11 [16] = assay: Induction of apoptosis in human MV4-11 cells assessed as necrotic cells at 12.5 uM after 72 hrs by annexin V/FITC and propidium iodide staining-based flow cytometric analysis (reference value: 0.04 %); format: functional
MV4-11 [17] = assay: Induction of cell cycle arrest in human MV4-11 cells assessed as accumulation at G1 phase at 12.5 uM after 48 hrs by propidium iodide/RNase-staining based flow cytometric analysis (reference value: 68.16 %); format: functional; in short: as §1

inhibition [4]: < 40% | inhibition [10]: Active | inhibition [11]: < 40%
Structure (SMILES): Fc1cccc(-c2nn3c(Cn4nnc5ccccc54)nnc3s2)c1
Activity (MV4-11 [1]): 0.99% | Activity (MV4-11 [2]): 26.56% | viability at 6.25 µM (MV4-11 [3]): 24.2% | Activity (MV4-11 [5]): 1.6% | Activity (MV4-11 [6]): 55.2% | IC50 (K562): > 200 µM | Activity (MV4-11 [7]): 0.28% | viability at 50 µM (MV4-11 [8]): 3.75% | Activity (MV4-11 [9]): 58.2% | Activity (MV4-11 [12]): 83.18% | viability at 25 µM (MV4-11 [13]): 6.76% | IC50 (Kasumi 1): > 200 µM | Activity (MV4-11 [14]): 17.76% | viability at 12.5 µM (MV4-11 [15]): 10.6% | Activity (MV4-11 [16]): 3.8% | Activity (MV4-11 [17]): 70.27%
